Experimental data gathered from unrelated publications.
Protocols differ between the studies behind these lines.
Organism: Staphylococcus aureus
Observed: microbial growth

Compound | technique | strain | time | MIC
O=c1c(O[C@@H]2O[C@H](CO)[C@@H](O)[C@H](O)[C@H]2O)c(-c2ccc(O)c(O)c2)oc2cc(O)cc(O)c12 | broth dilution | – | 16 h | > 100 µg/mL
CO[C@@H]1[C@@H](OC(N)=O)[C@@H](O)[C@H](Oc2ccc3c(O)c(NC(=O)c4ccc(O)c(CC=C(C)C)c4)c(=O)oc3c2C)OC1(C)C | broth dilution | ATCC29213 | – | 0.25 µg/mL
CC(C)NCC(COc1cccc2ccccc12)OC(=O)C=Cc1ccc(O)c(O)c1 (centres unmarked) | broth dilution | FDA209 | – | 32 µg/mL
Cc1nn(-c2ccccc2)c2c1C(c1ccc([N+](=O)[O-])cc1)N(C(=O)c1ccncc1)N2 (centres unmarked) | – | MTCC96 | 24 h | 64 µg/mL
Cc1[nH]c(C(=O)Nc2ccc(C(=O)NCC(=O)O)cc2N2CC[C@H](N)C2)c(Cl)c1Cl.Cl | broth dilution | ATCC29213 | – | > 32 µg/mL
Cc1ccccc1NC(=O)C=Cc1ccc(O)c(O)c1 | broth dilution | FDA209 | – | 8 µg/mL
Cl.N[C@H]1CCN(c2cc(C(=O)NCC(=O)O)ccc2NC(=O)c2cc(Br)c(Br)[nH]2)C1 | broth dilution | ATCC29213 | – | > 32 µg/mL
CC(O)CSc1nnc(-c2cc3ccccc3o2)n1-c1ccccc1 (centres unmarked) | – | – | – | 2500 µg/mL
O=C(N[C@H](CO)[C@H](O)c1ccc([N+](=O)[O-])cc1)C(Cl)Cl | – | – | 24 h | 5 to 10 µM
O=C(C=Cc1ccc(O)c(O)c1)Oc1cccc2cccnc12 | broth dilution | FDA209 | – | 8 µg/mL
CN[C@@H]1[C@@H](O[C@H]2O[C@H](CO)[C@@H](N)[C@H](O)[C@H]2O)OC2C[C@@H](N)[C@@H](O[C@H]3[C@H](O)[C@@H](O)[C@H](N)C[C@@H]3N)OC2[C@@H]1O (some centres unmarked) | – | – | 24 h | 1.25 to 2.5 µM
O=C(O)c1cn(C2CC2)c2cc(N3CCNCC3)c(F)cc2c1=O | – | MTCC96 | 24 h | 0.12 µg/mL
O=C(C=Cc1ccc(O)c(O)c1)OCc1ccccc1 | broth dilution | FDA209 | – | 8 µg/mL
C[C@@H]1O[C@@H](OC[C@H]2O[C@@H](Oc3c(-c4ccc(OCCO)c(OCCO)c4)oc4cc(OCCO)cc(O)c4c3=O)[C@H](O)[C@@H](O)[C@@H]2O)[C@H](O)[C@H](O)[C@H]1O | broth dilution | – | 16 h | > 1020 µg/mL
CC(O)CSc1nnc(Cn2cnc3c2c(=O)n(C)c(=O)n3C)n1-c1ccccc1 (centres unmarked) | – | – | – | 9000 µg/mL
Cc1[nH]c(C(=O)Nc2ccc(C(=O)NCC(=O)O)cc2N2CCNCC2)c(Cl)c1Cl.Cl | broth dilution | ATCC29213 | – | > 32 µg/mL
CN[C@H](CC(C)C)C(=O)N[C@H]1C(=O)N[C@@H](CC(N)=O)C(=O)N[C@H]2C(=O)N[C@H]3C(=O)N[C@H](C(=O)N[C@H](C(=O)O)c4cc(O)cc(O)c4-c4cc3ccc4O)[C@H](O)c3ccc(c(Cl)c3)Oc3cc2cc(c3O[C@@H]2O[C@H](CO)[C@@H](O)[C@H](O)[C@H]2O[C@H]2C[C@](C)(N)[C@H](O)[C@H](C)O2)Oc2ccc(cc2Cl)[C@H]1O | – | BAA44 MRSA | – | 1 µM
Cc1nn(-c2ccccc2)c2c1C(c1ccc(Cl)cc1)N(C(=O)c1ccncc1)N2 (centres unmarked) | – | MTCC96 | 24 h | > 100 µg/mL
Cc1[nH]c(C(=O)Nc2ccc(C(=O)NCC(=O)O)cc2N2CC[C@H](NC(=O)OC(C)(C)C)C2)c(Cl)c1Cl | broth dilution | ATCC29213 | – | > 32 µg/mL
C=C/C=C(\C)CC[C@H]1C[C@H](O)CC(=O)O1 | broth dilution | ATCC6538P | – | 256 µg/mL
Cc1nn(-c2ccccc2)c2c1C(c1ccc(N(C)C)cc1)N(C(=O)c1ccncc1)N2 (centres unmarked) | – | MTCC96 | 24 h | 8 µg/mL
CC(C)(C)OC(=O)N[C@@H]1CCN(c2cc(C(=O)NCC(=O)O)ccc2NC(=O)c2cc(Br)c(Br)[nH]2)C1 | broth dilution | ATCC29213 | – | > 32 µg/mL
CC(O)CSc1nnc(COc2ccc(Cl)cc2Br)n1-c1ccccc1 (centres unmarked) | – | – | – | 12000 µg/mL
Cc1[nH]c(C(=O)Nc2ccc(C(=O)NCc3n[nH]c(=O)o3)cc2N2CCNCC2)c(Cl)c1Cl.Cl | broth dilution | ATCC29213 | – | > 32 µg/mL
Cc1nn(-c2ccccc2)c2c1C(c1ccc(O)cc1)N(C(=O)c1ccncc1)N2 (centres unmarked) | – | MTCC96 | 24 h | > 100 µg/mL
Nc1ccccc1OC(=O)C=Cc1ccc(O)c(O)c1 | broth dilution | FDA209 | – | 8 µg/mL
